According to ChEMBL document CHEMBL2069215, “Synthesis and biological evaluation of novel triazoles and isoxazoles linked 2-phenyl benzothiazole as potential anticancer agents” (Bioorg Med Chem Lett, 2012):
Calls of active or inactive are those of the source. The rule behind the calls is not given here.

Experiments:
A549 = experiment: Cytotoxicity against human A549 cells after 24 hrs by MTT assay; format: functional, cell-based; settings: A549, 24 h
In short: (§1)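 A549 lung adenocarcinoma, Colo-205 colon and MCF-7 breast carcinoma cells were exposed to compounds at 1 to 64 µM for 24 h. Viability was read by MTT assay, and IC50 values were derived from it.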

MCF-10A = experiment: Cytotoxicity against human MCF10A cells after 24 hrs by MTT assay; format: cell-based
COLO 205 [1] = experiment: Cytotoxicity against human COLO205 cells after 24 hrs by MTT assay; format: functional, cell-based; settings: COLO 205, 24 h; in short: as §1
MCF7 = experiment: Cytotoxicity against human MCF7 cells after 24 hrs by MTT assay; format: functional, cell-based; settings: MCF7, 24 h; in short: as §1
COLO 205 [2] = experiment: Cell cycle arrest in human COLO205 cells assessed as accumulation at G1 phase at 8 uM after 24 hrs by FACS analysis (reference value: 71.02 +/- 1.00%); format: functional
In short: (§2)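 Colo-205 human colon cancer cells were exposed to 8 or 16 µM for 24 h alongside untreated controls. They were then analysed by flow cytometry (FACS) for cell-cycle distribution as percent of cells in G0, G1, S and G2/M. The G0 population was taken as apoptotic cells.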

COLO 205 [3] = experiment: Cell cycle arrest in human COLO205 cells assessed as accumulation at G2/M phase at 16 uM after 24 hrs by FACS analysis (reference value: 23.09 +/- 1.01%); format: functional; in short: as §2
COLO 205 [4] = experiment: Induction of apoptosis in human COLO205 cells assessed as accumulation at G0 phase at 16 uM after 24 hrs by FACS analysis (reference value: 2.28%); format: functional; in short: as §2
COLO 205 [5] = experiment: Cell cycle arrest in human COLO205 cells assessed as accumulation at G2/M phase at 8 uM after 24 hrs by FACS analysis (reference value: 23.09 +/- 1.01%); format: functional; in short: as §2
COLO 205 [6] = experiment: Cell cycle arrest in human COLO205 cells assessed as accumulation at S phase at 16 uM after 24 hrs by FACS analysis (reference value: 3.56 +/- 0.40%); format: functional; in short: as §2
COLO 205 [7] = experiment: Induction of apoptosis in human COLO205 cells assessed as accumulation at G0 phase at 8 uM after 24 hrs by FACS analysis (reference value: 2.28%); format: functional; in short: as §2
COLO 205 [8] = experiment: Cell cycle arrest in human COLO205 cells assessed as accumulation at G1 phase at 16 uM after 24 hrs by FACS analysis (reference value: 71.02 +/- 1.00%); format: functional; in short: as §2
COLO 205 [9] = experiment: Cell cycle arrest in human COLO205 cells assessed as accumulation at S phase at 8 uM after 24 hrs by FACS analysis (reference value: 3.56 +/- 0.40%); format: functional; in short: as §2
COLO 205 [10] = experiment: Induction of apoptosis in human COLO205 cells assessed as increase in PARP expression at 8 uM after 24 hrs by Western blot analysis; format: functional, cell-based
In short: (§3)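 Colo-205 cells were treated at 8 or 16 µM for 24 h and lysed. Western blots of the lysates were probed with antibodies to procaspase-8, procaspase-9, active caspase-3 and cleaved (active) PARP.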

COLO 205 [11] = experiment: Induction of apoptosis in human COLO205 cells assessed as increase in caspase 3 expression at 8 uM after 24 hrs by Western blot analysis; format: functional, cell-based; in short: as §3
COLO 205 [12] = experiment: Induction of apoptosis in human COLO205 cells assessed as degradation of procaspase 9 at 8 uM after 24 hrs by Western blot analysis; format: functional, cell-based; in short: as §3
COLO 205 [13] = experiment: Induction of apoptosis in human COLO205 cells assessed as degradation of procaspase 8 at 8 uM after 24 hrs by Western blot analysis; format: functional, cell-based; in short: as §3

SMILES | IC50 (A549) [µM] | IC50 (MCF-10A) [µM] | IC50 (COLO 205 [1]) [µM] | IC50 (MCF7) [µM] | Activity (COLO 205 [2]) [%] | Activity (COLO 205 [3]) [%] | Activity (COLO 205 [4]) [%] | Activity (COLO 205 [5]) [%] | Activity (COLO 205 [6]) [%] | Activity (COLO 205 [7]) [%] | Activity (COLO 205 [8]) [%] | Activity (COLO 205 [9]) [%] | Activity (COLO 205 [10]) | Activity (COLO 205 [11]) | Activity (COLO 205 [12]) | Activity (COLO 205 [13])
COc1cc(-c2cc(COc3ccccc3-c3nc4ccccc4s3)on2)cc(OC)c1OC | 22.9 | 42.9 | 17.5 | 25.6 |  |  |  |  |  |  |  |  |  |  |  | 
Brc1ccc(-c2cc(COc3ccccc3-c3nc4ccccc4s3)on2)cc1 | 19.2 | 29.2 | 16.4 | 20 |  |  |  |  |  |  |  |  |  |  |  | 
FC(F)(F)C(F)(F)C(F)(F)C(F)(F)C(F)(F)C(F)(F)CCn1cc(COc2ccccc2-c2nc3ccccc3s2)nn1 | 15.1 | 35.1 | 14.2 | 19.8 | 73.66 | 22.3 | 11.91 | 20.53 | 4.42 | 2.72 | 61.36 | 3.09 |  |  |  | 
Clc1ccc(-c2cc(COc3ccccc3-c3nc4ccccc4s3)on2)cc1 | 18.8 | 38.8 | 16.4 | 23.8 |  |  |  |  |  |  |  |  |  |  |  | 
FC(F)(F)Oc1ccc(-c2cc(COc3ccccc3-c3nc4ccccc4s3)on2)cc1 | 23.9 | 43.9 | 19.9 | 26.6 |  |  |  |  |  |  |  |  |  |  |  | 
FC(F)(F)C(F)(F)C(F)(F)C(F)(F)C(F)(F)C(F)(F)C(F)(F)C(F)(F)CCn1cc(COc2ccccc2-c2nc3ccccc3s2)nn1 | 13.1 | 33.1 | 12.2 | 19.2 | 72 | 15.18 | 34.45 | 20.22 | 3.79 | 3.3 | 46.57 | 4.43 |  |  |  | 
c1ccc(-n2cc(COc3ccccc3-c3nc4ccccc4s3)nn2)cc1 | 16.4 | 36.4 | 16.6 | 26.2 |  |  |  |  |  |  |  |  |  |  |  | 
COc1ccc(-c2nc3cc(F)ccc3s2)cc1OC | 15.9 | 25.2 | 13.9 | 20.2 | 70.04 | 15.6 | 27.17 | 22.5 | 4.31 | 4.15 | 52.82 | 3.21 |  |  |  | 
COc1ccc(-c2cc(COc3ccccc3-c3nc4ccccc4s3)on2)cc1 | 24.1 | 34.1 | 20.7 | 22.1 |  |  |  |  |  |  |  |  |  |  |  | 
FC(F)(F)c1cccc(-n2cc(COc3ccccc3-c3nc4ccccc4s3)nn2)c1 | 11.1 | 31.1 | 10.8 | 18.9 | 70.91 | 10.67 | 40.7 | 21.68 | 2.68 | 4.02 | 45.77 | 3.37 | Active | Active | Active | Active
Fc1ccccc1-c1cc(COc2ccccc2-c2nc3ccccc3s2)on1 | 22.5 | 42.5 | 18.3 | 23.9 |  |  |  |  |  |  |  |  |  |  |  | 
Fc1ccc(-n2cc(COc3ccccc3-c3nc4ccccc4s3)nn2)cc1Cl | 16.3 | 26.3 | 14.4 | 27.3 |  |  |  |  |  |  |  |  |  |  |  | 
Cc1ccc(-c2cc(COc3ccccc3-c3nc4ccccc4s3)on2)cc1 | 16.4 | 26.4 | 14.2 | 27.5 |  |  |  |  |  |  |  |  |  |  |  | 
Fc1ccc(-n2cc(COc3ccccc3-c3nc4ccccc4s3)nn2)cc1 | 23.3 | 33.3 | 18.9 | 26.2 |  |  |  |  |  |  |  |  |  |  |  | 
